From ChEMBL document CHEMBL4229410, “Facile construction of fused benzimidazole-isoquinolinones that induce cell-cycle arrest and apoptosis in colorectal cancer cells” (Bioorg Med Chem, 2018)

Legend:
SW-620 [1] = test: Cell cycle arrest in human SW620 cells assessed as accumulation at S-phase at 50 uM after 48 hrs by propidium iodide staining based flow cytometry (reference value: 43.72%); format: functional
SW-620 [2] = test: Induction of apoptosis in human SW620 cells assessed as early apoptotic cells at 75 uM after 48 hrs by Annexin-V-FITC/propidium iodide staining based flow cytometry (reference value: 0.4%); format: functional
HT-29 [3] = test: Induction of apoptosis in human HT-29 cells assessed as early apoptotic cells at 75 uM after 48 hrs by Annexin-V-FITC/propidium iodide staining based flow cytometry (reference value: 1%); format: functional
[4] = target: Hepatocyte growth factor receptor (Homo sapiens, UniProt P08581); test: Inhibition of human MET (D1010 to S1367 residues) expressed in bacterial expression system assessed as residual activity at 5 uM by KINOMEscan assay relative to control
[5] = target: Tyrosine-protein kinase receptor UFO (Homo sapiens, UniProt P30530); test: Binding affinity to human AXL (R497 to Y821 residues) expressed in bacterial expression system by KINOMEscan assay
Ephrin type-A receptor 2 = Ephrin type-A receptor 2 (Homo sapiens, UniProt P29317); test: Inhibition of human EPHA2 (T593 to V891 residues) expressed in bacterial expression system assessed as residual activity at 5 uM by KINOMEscan assay relative to control
SW-620 [6] = test: Cell cycle arrest in human SW620 cells assessed as accumulation at G1-phase at 50 uM after 48 hrs by propidium iodide staining based flow cytometry (reference value: 40.56%); format: functional
[7] = target: Serine/threonine-protein kinase pim-3 (Homo sapiens, UniProt Q86V86); test: Inhibition of human PIM3 (G16 to A317 residues) expressed in bacterial expression system assessed as residual activity at 5 uM by KINOMEscan assay relative to control
[8] = target: RAC-beta serine/threonine-protein kinase (Homo sapiens, UniProt P31751); test: Inhibition of human AKT2 expressed in bacterial expression system assessed as residual activity at 5 uM by KINOMEscan assay relative to control
[9] = target: NUAK family SNF1-like kinase 2 (Homo sapiens) (UniProt Q9H093); test: Inhibition of human SNARK (P22 to A333 residues) expressed in mammalian expression system assessed as residual activity at 5 uM by KINOMEscan assay relative to control
HT-29 [10] = test: Down regulation of CDK1 expression in human HT-29 cells after 48 hrs by Western blot analysis; format: functional, cell-based
Outline: (§1)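 HT29 or SW620 cells were treated at 0, 25, 50 and 75 μM for 48 h and lysed in RIPA with protease and phosphatase inhibitors. Protein was quantified by BCA. 50 μg lysate was run on 8–15% SDS-PAGE and transferred to PVDF. Blocking was 5% BSA/TBST for 2 h; primary antibodies were applied overnight at 4 °C, then HRP secondary 1 h at room temperature.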

HT-29 [11] = test: Cell cycle arrest in human HT-29 cells assessed as accumulation at S-phase at 75 uM after 48 hrs by propidium iodide staining based flow cytometry (reference value: 37.82%); format: functional
[12] = target: T1, Atypical kinase COQ8A, mitochondrial (Homo sapiens, UniProt Q8NI60); test: Inhibition of […] human ADCK3 (M280 to Q647 residues) expressed in bacterial expression system assessed as residual activity at 5 uM by KINOMEscan assay relative to control
Target sequence in this assay (Q8NI60 163-647 limits assumed): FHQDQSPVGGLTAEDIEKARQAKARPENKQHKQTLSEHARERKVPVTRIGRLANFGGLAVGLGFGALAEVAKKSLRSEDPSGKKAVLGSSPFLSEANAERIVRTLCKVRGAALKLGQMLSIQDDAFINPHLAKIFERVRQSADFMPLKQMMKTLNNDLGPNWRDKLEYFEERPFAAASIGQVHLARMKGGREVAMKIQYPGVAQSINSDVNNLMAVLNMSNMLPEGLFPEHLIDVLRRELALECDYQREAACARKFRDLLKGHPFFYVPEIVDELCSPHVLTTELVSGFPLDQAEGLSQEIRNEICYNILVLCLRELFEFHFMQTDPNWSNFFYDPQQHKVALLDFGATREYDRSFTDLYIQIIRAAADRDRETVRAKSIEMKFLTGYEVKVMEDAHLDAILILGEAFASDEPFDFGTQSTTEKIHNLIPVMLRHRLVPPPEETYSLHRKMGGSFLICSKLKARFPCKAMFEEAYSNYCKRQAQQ

HT-29 [13] = test: Induction of apoptosis in human HT-29 cells assessed as reduction in BCL2 expression after 48 hrs by Western blot analysis; format: functional, cell-based; outline: as §1
[14] = target: cAMP-dependent protein kinase catalytic subunit alpha (Homo sapiens, UniProt P17612); test: Binding affinity to human PKACalpha (G10 to F351 residues) expressed in bacterial expression system by KINOMEscan assay
[15] = test system: Tyrosine-protein kinase ABL1 (Homo sapiens), P00519 [T315I]; test: Inhibition of human phosphorylated ABL1 T315I mutant (S229 to K512 residues) expressed in mammalian expression system assessed as residual activity at 5 uM by KINOMEscan assay relative to control
[16] = target: MAP kinase-interacting serine/threonine-protein kinase 1 (Homo sapiens, UniProt Q9BUB5); test: Inhibition of full length human MKNK1 (M1 to L424 residues) expressed in mammalian expression system assessed as residual activity at 5 uM by KINOMEscan assay relative to control
[17] = target: T1, Atypical kinase COQ8A, mitochondrial; test: Binding affinity to full length human ADCK3 (M280 to Q647 residues) expressed in bacterial expression system by KINOMEscan assay
Target sequence in this assay (Q8NI60 whole entry, the tested form may be a part): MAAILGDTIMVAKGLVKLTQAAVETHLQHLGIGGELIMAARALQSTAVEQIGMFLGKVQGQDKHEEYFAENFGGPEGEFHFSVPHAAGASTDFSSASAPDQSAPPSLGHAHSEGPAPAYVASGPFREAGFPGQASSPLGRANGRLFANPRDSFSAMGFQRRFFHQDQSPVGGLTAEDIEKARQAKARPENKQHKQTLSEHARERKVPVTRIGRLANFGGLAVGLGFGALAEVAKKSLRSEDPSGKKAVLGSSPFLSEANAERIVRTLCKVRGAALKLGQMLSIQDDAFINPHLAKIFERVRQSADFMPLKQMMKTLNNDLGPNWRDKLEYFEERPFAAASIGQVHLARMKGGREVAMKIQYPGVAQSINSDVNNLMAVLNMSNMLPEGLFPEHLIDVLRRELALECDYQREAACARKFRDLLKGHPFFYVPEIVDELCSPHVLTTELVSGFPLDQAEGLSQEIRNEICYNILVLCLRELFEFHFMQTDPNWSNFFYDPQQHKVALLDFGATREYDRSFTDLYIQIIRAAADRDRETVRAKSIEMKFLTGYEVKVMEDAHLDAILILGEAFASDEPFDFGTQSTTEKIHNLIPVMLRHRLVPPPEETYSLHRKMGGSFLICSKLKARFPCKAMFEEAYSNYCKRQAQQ

[18] = target: Bone morphogenetic protein receptor type-2 (Homo sapiens, UniProt Q13873); test: Binding affinity to human BMPR2 (R179 to Q526 residues) expressed in mammalian expression system by KINOMEscan assay
SW-620 [19] = test: Increase in PTEN expression in human SW620 cells after 48 hrs by Western blot analysis; format: functional, cell-based; outline: as §1
[20] = target: Rho-associated protein kinase 2 (Homo sapiens, UniProt O75116); test: Binding affinity to human ROCK2 (M1 to T431 residues) expressed in mammalian expression system by KINOMEscan assay
[21] = target: Proto-oncogene tyrosine-protein kinase Src (Homo sapiens, UniProt P12931); test: Inhibition of human SRC (L240 to L536 residues) expressed in bacterial expression system assessed as residual activity at 5 uM by KINOMEscan assay relative to control
SW-620 [22] = test: Effect on total 4EBP1 expression in human SW620 cells up to 75 uM after 48 hrs by Western blot analysis; format: ADME, cell-based; conditions: sw-620, 48 h; outline: as §1
[23] = target: Mitogen-activated protein kinase kinase kinase 4 (Homo sapiens, UniProt Q9Y6R4); test: Binding affinity to human MAP3K4 (G1319 to E1608 residues) expressed in bacterial expression system by KINOMEscan assay
[24] = target: Mast/stem cell growth factor receptor Kit (Homo sapiens, UniProt P10721, T670I/V559D); test: Binding affinity to human KIT (I571 to D952 residues) V559D/T670I double mutant expressed in bacterial expression system by KINOMEscan assay
[25] = target: Activin receptor type-1B (Homo sapiens) (UniProt P36896); test: Inhibition of human ACVR1B (S187 to I505 residues) expressed in bacterial expression system assessed as residual activity at 5 uM by KINOMEscan assay relative to control
[26] = target: Mitogen-activated protein kinase kinase kinase 9 (Homo sapiens, UniProt P80192); test: Binding affinity to human MLK1 (V88 to W426 residues) expressed in bacterial expression system by KINOMEscan assay
[27] = target: Casein kinase I isoform delta (Homo sapiens, UniProt P48730); test: Binding affinity to full length human CSNK1D (M1 to K409 residues) expressed in bacterial expression system by KINOMEscan assay
[28] = target: Fibroblast growth factor receptor 2 (Homo sapiens, UniProt P21802); test: Inhibition of partial length human FGFR2 (D457 to E769 residues) expressed in bacterial expression system assessed as residual activity at 5 uM by KINOMEscan assay relative to control

Chain of Mitogen-activated protein kinase kinase kinase 4 (Q9Y6R4 whole entry, the tested form may be a part): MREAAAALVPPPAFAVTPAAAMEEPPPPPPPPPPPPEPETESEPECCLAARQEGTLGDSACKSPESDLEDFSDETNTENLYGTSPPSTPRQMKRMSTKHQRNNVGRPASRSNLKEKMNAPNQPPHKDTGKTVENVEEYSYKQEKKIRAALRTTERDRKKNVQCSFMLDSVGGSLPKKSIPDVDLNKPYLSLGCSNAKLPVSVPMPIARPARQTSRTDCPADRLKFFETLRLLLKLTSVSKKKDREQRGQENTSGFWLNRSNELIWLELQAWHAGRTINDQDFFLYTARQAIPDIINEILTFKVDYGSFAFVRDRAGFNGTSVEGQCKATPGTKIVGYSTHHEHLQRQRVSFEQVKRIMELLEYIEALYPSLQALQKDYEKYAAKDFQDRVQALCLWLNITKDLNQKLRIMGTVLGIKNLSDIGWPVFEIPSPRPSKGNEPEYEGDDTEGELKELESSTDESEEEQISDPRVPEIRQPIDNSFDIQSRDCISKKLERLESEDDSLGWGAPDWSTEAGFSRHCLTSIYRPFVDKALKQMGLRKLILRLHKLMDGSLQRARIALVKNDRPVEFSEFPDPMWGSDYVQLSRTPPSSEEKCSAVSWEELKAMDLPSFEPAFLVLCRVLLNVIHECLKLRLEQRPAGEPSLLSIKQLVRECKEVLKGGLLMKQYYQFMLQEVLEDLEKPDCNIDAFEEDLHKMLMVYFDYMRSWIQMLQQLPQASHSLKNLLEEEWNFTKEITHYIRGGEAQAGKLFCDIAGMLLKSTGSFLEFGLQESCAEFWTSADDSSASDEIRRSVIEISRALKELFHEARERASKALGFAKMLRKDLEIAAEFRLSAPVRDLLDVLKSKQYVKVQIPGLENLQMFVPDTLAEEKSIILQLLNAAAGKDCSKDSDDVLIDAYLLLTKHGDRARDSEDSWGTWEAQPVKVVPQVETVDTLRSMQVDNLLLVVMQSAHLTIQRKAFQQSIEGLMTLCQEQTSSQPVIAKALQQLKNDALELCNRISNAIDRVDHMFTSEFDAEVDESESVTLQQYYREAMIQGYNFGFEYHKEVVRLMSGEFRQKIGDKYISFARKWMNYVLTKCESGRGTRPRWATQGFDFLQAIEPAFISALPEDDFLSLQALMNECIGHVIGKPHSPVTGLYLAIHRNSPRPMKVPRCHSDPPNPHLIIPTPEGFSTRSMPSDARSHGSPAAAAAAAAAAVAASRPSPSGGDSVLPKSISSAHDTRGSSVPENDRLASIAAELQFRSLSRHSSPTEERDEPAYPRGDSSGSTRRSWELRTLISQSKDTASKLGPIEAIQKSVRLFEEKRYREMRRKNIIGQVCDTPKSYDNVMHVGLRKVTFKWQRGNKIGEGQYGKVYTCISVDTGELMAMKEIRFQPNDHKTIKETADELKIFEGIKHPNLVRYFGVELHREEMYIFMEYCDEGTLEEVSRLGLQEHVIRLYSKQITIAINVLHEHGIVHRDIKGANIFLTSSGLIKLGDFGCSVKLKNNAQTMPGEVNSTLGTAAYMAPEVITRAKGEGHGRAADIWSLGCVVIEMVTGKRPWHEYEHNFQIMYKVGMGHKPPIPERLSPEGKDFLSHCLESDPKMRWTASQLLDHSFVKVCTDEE
Chain of Tyrosine-protein kinase receptor UFO (P30530 whole entry, the tested form may be a part): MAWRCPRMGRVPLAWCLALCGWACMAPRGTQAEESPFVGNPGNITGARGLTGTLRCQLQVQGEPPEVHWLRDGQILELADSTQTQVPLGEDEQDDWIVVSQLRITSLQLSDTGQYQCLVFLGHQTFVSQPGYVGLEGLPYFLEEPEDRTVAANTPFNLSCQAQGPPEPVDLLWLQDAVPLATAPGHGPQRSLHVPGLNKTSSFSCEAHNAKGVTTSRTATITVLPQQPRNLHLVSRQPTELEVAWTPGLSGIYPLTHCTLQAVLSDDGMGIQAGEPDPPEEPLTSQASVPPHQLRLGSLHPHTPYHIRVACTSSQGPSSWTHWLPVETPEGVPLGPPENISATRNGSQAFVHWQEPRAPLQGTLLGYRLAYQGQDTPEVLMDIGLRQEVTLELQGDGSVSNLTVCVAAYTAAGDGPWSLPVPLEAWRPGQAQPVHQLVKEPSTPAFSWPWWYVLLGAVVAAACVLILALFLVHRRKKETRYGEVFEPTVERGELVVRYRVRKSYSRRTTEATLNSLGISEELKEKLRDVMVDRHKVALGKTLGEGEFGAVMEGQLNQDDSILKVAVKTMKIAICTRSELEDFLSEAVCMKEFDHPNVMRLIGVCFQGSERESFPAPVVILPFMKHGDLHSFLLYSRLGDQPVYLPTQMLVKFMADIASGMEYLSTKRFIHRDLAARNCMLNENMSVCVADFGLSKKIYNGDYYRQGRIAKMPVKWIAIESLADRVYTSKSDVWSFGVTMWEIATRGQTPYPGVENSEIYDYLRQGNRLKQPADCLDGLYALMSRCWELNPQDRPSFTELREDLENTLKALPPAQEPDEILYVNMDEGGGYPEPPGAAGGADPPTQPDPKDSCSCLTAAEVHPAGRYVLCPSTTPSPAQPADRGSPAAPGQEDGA
Chain of Bone morphogenetic protein receptor type-2 (Q13873 whole entry, the tested form may be a part): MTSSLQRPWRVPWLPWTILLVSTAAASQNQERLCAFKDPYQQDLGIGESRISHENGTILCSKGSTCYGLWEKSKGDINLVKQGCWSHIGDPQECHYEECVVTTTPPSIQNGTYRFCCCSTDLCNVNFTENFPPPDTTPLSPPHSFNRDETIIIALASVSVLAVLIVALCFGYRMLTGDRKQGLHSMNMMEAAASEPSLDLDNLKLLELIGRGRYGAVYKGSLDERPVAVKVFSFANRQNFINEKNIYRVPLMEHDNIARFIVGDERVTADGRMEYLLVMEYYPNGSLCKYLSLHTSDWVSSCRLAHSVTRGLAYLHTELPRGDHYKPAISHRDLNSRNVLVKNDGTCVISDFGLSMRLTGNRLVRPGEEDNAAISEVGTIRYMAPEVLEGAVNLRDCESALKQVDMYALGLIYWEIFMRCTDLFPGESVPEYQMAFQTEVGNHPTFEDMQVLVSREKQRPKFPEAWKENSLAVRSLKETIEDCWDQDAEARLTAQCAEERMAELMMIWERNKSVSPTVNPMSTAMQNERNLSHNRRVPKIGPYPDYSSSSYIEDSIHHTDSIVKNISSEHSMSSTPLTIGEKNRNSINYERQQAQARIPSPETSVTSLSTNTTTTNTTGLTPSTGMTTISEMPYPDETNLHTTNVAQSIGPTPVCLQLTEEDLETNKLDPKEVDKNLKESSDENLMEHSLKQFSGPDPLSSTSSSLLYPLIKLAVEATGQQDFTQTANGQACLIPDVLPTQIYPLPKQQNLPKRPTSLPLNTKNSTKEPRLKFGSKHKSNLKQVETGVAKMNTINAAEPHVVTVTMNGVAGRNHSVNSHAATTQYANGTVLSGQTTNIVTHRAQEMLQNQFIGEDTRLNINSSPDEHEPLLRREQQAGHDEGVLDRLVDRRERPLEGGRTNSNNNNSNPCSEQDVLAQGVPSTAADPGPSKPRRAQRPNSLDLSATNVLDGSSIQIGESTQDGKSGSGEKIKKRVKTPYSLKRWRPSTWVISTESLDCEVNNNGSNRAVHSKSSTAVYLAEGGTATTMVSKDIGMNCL
Chain of Casein kinase I isoform delta (P48730 whole entry, the tested form may be a part, canonical isoform): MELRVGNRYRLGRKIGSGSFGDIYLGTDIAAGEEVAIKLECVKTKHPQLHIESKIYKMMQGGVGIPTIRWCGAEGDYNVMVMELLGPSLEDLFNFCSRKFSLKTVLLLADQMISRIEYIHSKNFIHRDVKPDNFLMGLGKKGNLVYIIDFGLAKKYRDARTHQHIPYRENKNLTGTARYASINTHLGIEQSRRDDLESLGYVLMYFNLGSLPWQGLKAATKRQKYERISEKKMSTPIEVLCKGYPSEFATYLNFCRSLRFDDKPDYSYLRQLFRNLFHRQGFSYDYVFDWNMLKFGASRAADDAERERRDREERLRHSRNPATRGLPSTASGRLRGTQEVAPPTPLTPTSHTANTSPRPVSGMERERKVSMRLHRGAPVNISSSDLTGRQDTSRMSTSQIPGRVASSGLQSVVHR

Structure (SMILES): CC(C)CN(C(=O)c1cccnc1)c1c2ccccc2c(=O)n2c1[nH]c1ccccc12
- Activity (SW-620 [1]): 32.39%
- Activity (SW-620 [2]): 0.2%
- Activity (HT-29 [3]): 0.3%
- Activity [4]: 86%
- Kd [5]: ≥ 5 µM
- Activity (Ephrin type-A receptor 2): 100%
- Activity (SW-620 [6]): 46.19%
- Activity [7]: 100%
- Activity [8]: 100%
- Activity [9]: 100%
- Activity (HT-29 [10]): Dose-dependent effect
- Activity (HT-29 [11]): 33.33%
- Activity [12]: 100%
- Activity (HT-29 [13]): Dose-dependent effect
- Kd [14]: ≥ 5 µM
- Activity [15]: 90%
- Activity [16]: 97%
- Kd [17]: ≥ 5 µM
- Kd [18]: ≥ 5 µM
- Activity (SW-620 [19]): Dose-dependent effect
- Kd [20]: ≥ 5 µM
- Activity [21]: 100%
- Activity (SW-620 [22]): Non-Toxic
- Kd [23]: ≥ 5 µM
- Kd [24]: ≥ 5 µM
- Activity [25]: 92%
- Kd [26]: ≥ 5 µM
- Kd [27]: ≥ 5 µM
- Activity [28]: 76%
